According to ChEMBL document CHEMBL1124782, “DNA binding by antitumor anthracene derivatives” (J Med Chem, 1990):

Experiments:
Nucleic Acid [1] = experiment: Apparent binding constant (McGhee-von Hippel) was determined by using spectrophotometric titration; assay type: nucleic-acid assay; settings: Bos taurus
Summary of the method: (§1)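 Calf thymus DNA (<3% protein) titrated by UV-visible absorbance in 0.1 M NaCl, 0.01 M sodium phosphate, 0.001 M EDTA, pH 7.0. Drug stock about 2×10^-4 M. DNA prepared fresh at 5×10^-4 M (base pairs) for each titration. Free and bound drug extinction coefficients came from Beer's law plots. Bound/free data were fitted by McGhee-von Hippel equations or by a cubic spline derivative analysis.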

Nucleic Acid [2] = experiment: Cubic spline relative binding strength was determined by using spectrophotometric titration; assay type: nucleic-acid assay; settings: Bos taurus; summary of the method: as §1
Nucleic Acid [3] = experiment: (§2) delta Tm value is the difference between Tm(melting temperature) for calf thymus DNA with drug and without drug(Tm = 71 degree C for DNA alone); assay type: nucleic-acid assay; settings: Bos taurus
[4] = pKa value for amino group in the compound; assay type: physicochemical
Summary of the method: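 0.2 mmol of compound, as free base or dihydrochloride, was dissolved in 0.0392 N HCl to give 1 mequiv acid beyond full protonation of the amino groups. The solution was stirred and titrated with 0.0242 N NaOH with pH monitoring. Macroscopic pKa was read at 0.5 equiv base per functional group. Poorly soluble material was titrated in very dilute solution.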

Nucleic Acid [5] = experiment: as §2; assay type: functional; settings: Bos taurus

Row | K app (Nucleic Acid [1]) [µM⁻¹] | Relative binding (Nucleic Acid [2]) | ΔTm (Nucleic Acid [3]) [°C] | pKa [4] | pKa ([4]; read-out: pKa1) | pKa ([4]; read-out: pKa2) | pKa ([4]; read-out: pKa3) | pKa ([4]; read-out: pKa4) | SMILES | ΔTm (Nucleic Acid [5]) [°C]
1 | 0.1 | 0.75 | 12 |  | 3.9 | 5.35 | 8.4 | 9.4 | CN(C)CCNCc1c2ccccc2c(CNCCN(C)C)c2ccccc12 | 
2 |  |  |  |  | 3.85 | 6.3 | 7.5 | 8.5 | c1ccc2c(CNCCN3CCOCC3)c3ccccc3c(CNCCN3CCOCC3)c2c1 | 5
3 | 0.0605 | 0.75 | 16 |  | 2.4 | 3 | 5.2 | 9.15 | CCN1CCCC(NCc2c3ccccc3c(CNC3CCCN(CC)C3)c3ccccc23)C1 (stereo not given) | 
4 | 8.29 | 1.08 | > 20 |  |  |  |  |  | CN1CCN=C1/C=C/c1c2ccccc2c(/C=C/C2=NCCN2)c2ccccc12 | 

The next lines start with the compound.

Row | SMILES | K app (Nucleic Acid [1]) [µM⁻¹] | Relative binding (Nucleic Acid [2]) | ΔTm (Nucleic Acid [3]) [°C] | pKa [4] | pKa ([4]; read-out: pKa1) | pKa ([4]; read-out: pKa2) | pKa ([4]; read-out: pKa3) | pKa ([4]; read-out: pKa4) | ΔTm (Nucleic Acid [5]) [°C]
5 | OCCCCCNCc1c2ccccc2c(CNCCCCCO)c2ccccc12 | 0.0532 | 0.84 | 13 | 8 |  |  |  |  | 
6 | C(=N\NC1=NCCN1)/c1c2ccccc2c(/C=N/NC2=NCCN2)c2ccccc12 [BISANTRENE] | 9.03 | 1.03 | 19 |  | 6.8 |  |  |  | 
7 | CNCCN(C)Cc1c2ccccc2c(CN(C)CCNC)c2ccccc12 |  |  |  |  |  |  |  |  | 3
8 | CC(C)N(CCNCc1c2ccccc2c(CNCCN(C(C)C)C(C)C)c2ccccc12)C(C)C |  |  |  |  |  |  |  |  | 9
9 | NCCNCc1c2ccccc2c(CNCCN)c2ccccc12 | 0.27 | 0.75 | 14 |  |  |  |  |  | 
10 | CN(C)CCN(C)Cc1c2ccccc2c(CN(C)CCN(C)C)c2ccccc12 |  |  |  |  | 3.1 | 4.2 | 8.45 | 9.45 | 1
